Measurements from ChEMBL document CHEMBL4680220, “Synthesis and biological evaluation of acridine-based histone deacetylase inhibitors as multitarget agents against Alzheimer's disease” (Eur J Med Chem, 2020).

What was measured:
[1] = target: T1, Class 1 histone deacetylase (Homo sapiens, UniProt Q13547+O15379+Q92769+Q9BY41); assay: Inhibition of class 1 HDAC in human HeLa cell nuclear extract using Boc-Lys(Ac)-AMC as substrate preincubated for 5 mins followed by substrate addition and measured after 30 mins by fluorescence assay; format: cell-based
T1 sequence (O15379 whole entry, looked up): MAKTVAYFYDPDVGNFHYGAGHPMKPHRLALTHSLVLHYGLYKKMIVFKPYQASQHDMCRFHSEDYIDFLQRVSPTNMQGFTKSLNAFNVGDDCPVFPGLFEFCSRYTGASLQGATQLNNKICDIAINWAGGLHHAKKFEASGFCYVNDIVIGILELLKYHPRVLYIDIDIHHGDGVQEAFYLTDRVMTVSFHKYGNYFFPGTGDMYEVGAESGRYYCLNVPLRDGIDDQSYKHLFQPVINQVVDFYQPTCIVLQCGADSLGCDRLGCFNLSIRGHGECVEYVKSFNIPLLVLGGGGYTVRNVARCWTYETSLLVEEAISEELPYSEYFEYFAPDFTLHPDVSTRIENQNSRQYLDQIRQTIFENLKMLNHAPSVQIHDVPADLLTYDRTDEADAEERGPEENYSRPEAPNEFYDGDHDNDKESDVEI
T1 sequence (Q13547 whole entry, looked up): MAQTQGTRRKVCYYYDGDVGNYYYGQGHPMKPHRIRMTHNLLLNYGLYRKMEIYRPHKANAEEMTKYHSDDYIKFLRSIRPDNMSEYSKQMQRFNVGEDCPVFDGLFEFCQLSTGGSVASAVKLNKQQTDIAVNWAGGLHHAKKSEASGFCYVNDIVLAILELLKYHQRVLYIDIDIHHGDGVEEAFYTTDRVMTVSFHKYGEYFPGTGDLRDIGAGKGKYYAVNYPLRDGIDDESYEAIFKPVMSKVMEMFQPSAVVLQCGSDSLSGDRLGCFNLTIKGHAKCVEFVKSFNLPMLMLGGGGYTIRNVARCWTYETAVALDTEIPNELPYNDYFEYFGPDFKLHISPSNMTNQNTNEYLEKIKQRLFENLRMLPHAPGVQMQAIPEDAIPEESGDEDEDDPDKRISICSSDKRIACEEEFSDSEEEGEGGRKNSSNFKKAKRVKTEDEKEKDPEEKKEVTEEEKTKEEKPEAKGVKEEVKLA
T1 sequence (Q92769 whole entry, looked up): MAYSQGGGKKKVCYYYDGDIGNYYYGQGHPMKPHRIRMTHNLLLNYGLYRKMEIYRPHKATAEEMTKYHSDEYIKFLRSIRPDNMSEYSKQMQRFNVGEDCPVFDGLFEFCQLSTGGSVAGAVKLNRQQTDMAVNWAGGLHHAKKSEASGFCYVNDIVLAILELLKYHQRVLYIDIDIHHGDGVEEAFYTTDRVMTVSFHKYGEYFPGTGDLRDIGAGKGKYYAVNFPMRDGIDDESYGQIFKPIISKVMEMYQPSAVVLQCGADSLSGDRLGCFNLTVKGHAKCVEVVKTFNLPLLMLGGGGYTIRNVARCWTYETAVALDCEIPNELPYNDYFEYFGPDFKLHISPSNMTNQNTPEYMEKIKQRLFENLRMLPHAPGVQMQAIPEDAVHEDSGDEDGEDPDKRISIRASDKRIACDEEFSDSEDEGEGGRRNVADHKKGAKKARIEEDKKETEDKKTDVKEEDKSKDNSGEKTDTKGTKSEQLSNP
T1 sequence (Q9BY41 whole entry, looked up): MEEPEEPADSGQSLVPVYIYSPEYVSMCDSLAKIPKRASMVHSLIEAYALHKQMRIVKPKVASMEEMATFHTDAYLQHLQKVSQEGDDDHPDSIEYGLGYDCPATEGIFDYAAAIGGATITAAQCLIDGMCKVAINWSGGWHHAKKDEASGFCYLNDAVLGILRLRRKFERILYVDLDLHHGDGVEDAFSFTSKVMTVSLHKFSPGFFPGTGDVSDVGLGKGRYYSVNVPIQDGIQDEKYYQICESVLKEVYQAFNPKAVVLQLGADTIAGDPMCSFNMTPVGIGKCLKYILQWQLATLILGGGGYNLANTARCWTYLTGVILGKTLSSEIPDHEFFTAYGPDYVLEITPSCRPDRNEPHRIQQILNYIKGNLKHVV

Histone deacetylase 2 = Histone deacetylase 2 (Homo sapiens, UniProt Q92769); assay: biochemical; format: cell-based, Sf9
Sequence of Histone deacetylase 2 (Q92769 whole entry): as the sequence (Q92769 whole entry, looked up) above

[2] = target: T2, Amyloid-beta precursor protein (Homo sapiens, UniProt P05067); assay: Inhibition of amyloid beta (1 to 42) (unknown origin) self aggregation after 24 hrs by thioflavin-T fluorescence method
T2 sequence (P05067 whole entry): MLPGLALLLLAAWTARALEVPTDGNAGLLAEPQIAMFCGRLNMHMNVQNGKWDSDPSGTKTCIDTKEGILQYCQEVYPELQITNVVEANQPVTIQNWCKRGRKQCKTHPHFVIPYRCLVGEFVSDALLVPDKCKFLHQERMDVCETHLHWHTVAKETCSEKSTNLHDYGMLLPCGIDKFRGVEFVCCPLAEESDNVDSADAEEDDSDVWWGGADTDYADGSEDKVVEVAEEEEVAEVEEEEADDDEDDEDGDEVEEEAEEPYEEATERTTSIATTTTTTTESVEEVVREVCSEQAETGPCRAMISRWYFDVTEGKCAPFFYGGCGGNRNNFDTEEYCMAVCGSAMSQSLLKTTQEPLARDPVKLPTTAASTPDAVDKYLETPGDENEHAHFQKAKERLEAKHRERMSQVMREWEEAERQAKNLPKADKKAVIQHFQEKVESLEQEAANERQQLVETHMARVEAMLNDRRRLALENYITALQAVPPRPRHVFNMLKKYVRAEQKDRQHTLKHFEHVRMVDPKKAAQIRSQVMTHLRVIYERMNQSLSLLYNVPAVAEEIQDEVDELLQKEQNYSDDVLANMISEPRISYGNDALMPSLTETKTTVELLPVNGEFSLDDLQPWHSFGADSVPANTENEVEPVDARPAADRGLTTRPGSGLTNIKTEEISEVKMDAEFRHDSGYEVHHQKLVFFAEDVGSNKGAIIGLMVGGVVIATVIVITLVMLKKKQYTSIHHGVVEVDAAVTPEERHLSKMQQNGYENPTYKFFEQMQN
Outline: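 ThT aggregation assay. Compound at varying concentrations combined with 10 µM Aβ1-42 (1 mM DMSO stock), 10 µM ThT, 1 mM EDTA in 50 mM phosphate buffer (150 mM NaCl, pH 7.4). Incubated 24 h at 37 °C with shaking at 700 rpm; fluorescence ex 440/em 486 nm. 0.1% DMSO wells = 100% aggregation; compound wells without Aβ = background. IC50 from triplicates.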

[3] = Intrinsic clearance in human liver microsomes at 1 uM preincubated for 3 mins followed by NADPH addition and measured up to 60 mins by LC-MS/MS analysis; format: ADME, Microsome; conditions: 1 h, time <=63 min
Outline: (§1)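 Mixed-gender human liver microsomes with test article at 1 µM final. Testosterone (5 µM) run separately as control. Mixture without cofactor equilibrated 3 min at 37 °C in a shaking water bath, then started with cofactor. Aliquots taken at 0, 10, 20, 30 and 60 min. CLint = k/P, where k is the elimination rate constant and P is the incubation protein concentration.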

Acetylcholinesterase = Acetylcholinesterase (Homo sapiens, UniProt P22303); assay: Inhibition of recombinant human C-terminal 6His-tagged AChE (Glu32 to Leu614 residues) expressed in CHO cells using acetylthiocholine iodide as substrate preincubated for 5 mins measured after 15 mins by DTNB reagent based assay
Outline: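 Enzyme, compounds, acetylthiocholine iodide and DTNB diluted in 100 mM phosphate buffer pH 7.4. AChE was preincubated with the compound at varying concentrations for 5 min at 37 °C. The reaction was started with 1 mM ATCI solution and run 15 min at 37 °C. 2 mM DTNB solution was then added for 5 min. Absorbance read at 412 nm. IC50 set 0.1% DMSO wells as 100% and no-enzyme wells as 0%. Run in triplicate.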

[4] = target: T1, Class 1 histone deacetylase; assay: Inhibition of Class 1 HDAC in […] cells assessed as increase in acetylated Histone H3 level measured after 24 hrs by Western blot analysis; format: cell-based; conditions: for inhibition: Mus musculus
Hippocampal neurone = assay: Induction of neurite outgrowth in Sprague-Dawley rat primary hippocampal neurons assessed as increase in number of axonal and dendritic neurite incubated for 3 days by DAPI staining based immunofluorescence microscopic analysis; format: functional; conditions: time 3.0 day
Outline: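 Primary hippocampal neurons from embryonic Sprague-Dawley rats, plated on poly-D-lysine and kept in B27-neurobasal medium. Treated with DMSO or compound from DIV3 for three days, fixed at DIV6 in 4% paraformaldehyde. Axons stained with anti-tau, dendrites with anti-MAP2, nuclei with DAPI; fluorescence microscopy. At least 20 neurons traced for number and length of primary, secondary and tertiary neurites.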

Histone deacetylase 9 = Histone deacetylase 9 (Homo sapiens, UniProt Q9UKV0); assay: Inhibition of recombinant human C-terminal His-tagged HDAC9 (604 to 1066 residues) expressed in baculovirus infected Sf9 cells using fluorogenic HDAC 2A substrate preincubated for 5 mins followed by substrate addition and measured after 30 mins by fluorescence assay
Sequence of Histone deacetylase 9 (Q9UKV0 whole entry, the tested form may be a part): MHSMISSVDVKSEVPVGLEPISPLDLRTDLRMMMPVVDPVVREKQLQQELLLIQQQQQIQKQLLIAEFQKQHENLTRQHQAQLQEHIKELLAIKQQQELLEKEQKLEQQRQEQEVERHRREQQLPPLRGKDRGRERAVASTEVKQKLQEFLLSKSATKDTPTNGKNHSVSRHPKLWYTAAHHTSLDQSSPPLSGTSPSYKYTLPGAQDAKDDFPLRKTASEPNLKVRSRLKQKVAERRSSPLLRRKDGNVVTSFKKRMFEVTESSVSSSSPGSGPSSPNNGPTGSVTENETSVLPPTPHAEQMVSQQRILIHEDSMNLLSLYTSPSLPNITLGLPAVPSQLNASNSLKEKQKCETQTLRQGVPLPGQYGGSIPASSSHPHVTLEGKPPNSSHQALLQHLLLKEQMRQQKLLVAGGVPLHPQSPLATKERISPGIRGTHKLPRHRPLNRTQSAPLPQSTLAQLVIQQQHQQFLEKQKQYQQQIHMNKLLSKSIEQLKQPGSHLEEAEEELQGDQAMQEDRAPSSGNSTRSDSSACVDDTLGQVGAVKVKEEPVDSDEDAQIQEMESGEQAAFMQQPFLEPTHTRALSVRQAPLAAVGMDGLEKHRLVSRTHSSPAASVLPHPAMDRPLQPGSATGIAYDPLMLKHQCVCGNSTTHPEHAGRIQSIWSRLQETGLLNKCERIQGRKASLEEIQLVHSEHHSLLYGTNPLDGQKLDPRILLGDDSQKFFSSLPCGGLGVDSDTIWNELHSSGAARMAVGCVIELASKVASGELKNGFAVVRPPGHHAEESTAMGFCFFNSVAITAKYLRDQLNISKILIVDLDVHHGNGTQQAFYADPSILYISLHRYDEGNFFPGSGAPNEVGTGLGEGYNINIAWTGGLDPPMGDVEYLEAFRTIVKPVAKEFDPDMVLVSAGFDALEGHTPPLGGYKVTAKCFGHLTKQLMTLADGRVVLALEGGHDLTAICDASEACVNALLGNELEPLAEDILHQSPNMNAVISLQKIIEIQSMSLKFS

Histone deacetylase 1 = Histone deacetylase 1 (Homo sapiens, UniProt Q13547); assay: Inhibition of recombinant human C-terminal FLAG/His-tagged HDAC1 (1 to 482 residues) expressed in Sf9 insect cells using fluor de lys SIRT1 as substrate preincubated for 5 mins followed by substrate addition and measured after 30 mins by fluorescence assay
Sequence of Histone deacetylase 1 (Q13547 whole entry, the tested form may be a part): as the sequence (Q13547 whole entry, looked up) above

[5] = target: T2, Amyloid-beta precursor protein; assay: Disaggregation of self-induced amyloid beta (1 to 42) (unknown origin) preformed fibrils at 10 uM measured after 24 hrs by thioflavin-T fluorescence assay relative to control
Outline: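 Aβ1-42 (10 µM) with 10 µM ThT and 1 mM EDTA in 50 mM phosphate buffer (150 mM NaCl, pH 7.4) pre-aggregated 24 h at 37 °C, 700 rpm; fluorescence read (ex 440/em 486 nm). Compound then added and incubated a further 24 h at 37 °C before re-reading. Disaggregation = (first − second reading)/first reading. Triplicate.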

Histone deacetylase 5 = Histone deacetylase 5 (Homo sapiens, UniProt Q9UQL6); assay: Inhibition of recombinant human C-terminal His-tagged HDAC5 (656 to 1122 residues) expressed in baculovirus infected Sf9 insect cells using fluorogenic HDAC 2A substrate preincubated for 5 mins followed by substrate addition and measured after 30 mins by fluorescence assay
Sequence of Histone deacetylase 5 (Q9UQL6 whole entry, the tested form may be a part): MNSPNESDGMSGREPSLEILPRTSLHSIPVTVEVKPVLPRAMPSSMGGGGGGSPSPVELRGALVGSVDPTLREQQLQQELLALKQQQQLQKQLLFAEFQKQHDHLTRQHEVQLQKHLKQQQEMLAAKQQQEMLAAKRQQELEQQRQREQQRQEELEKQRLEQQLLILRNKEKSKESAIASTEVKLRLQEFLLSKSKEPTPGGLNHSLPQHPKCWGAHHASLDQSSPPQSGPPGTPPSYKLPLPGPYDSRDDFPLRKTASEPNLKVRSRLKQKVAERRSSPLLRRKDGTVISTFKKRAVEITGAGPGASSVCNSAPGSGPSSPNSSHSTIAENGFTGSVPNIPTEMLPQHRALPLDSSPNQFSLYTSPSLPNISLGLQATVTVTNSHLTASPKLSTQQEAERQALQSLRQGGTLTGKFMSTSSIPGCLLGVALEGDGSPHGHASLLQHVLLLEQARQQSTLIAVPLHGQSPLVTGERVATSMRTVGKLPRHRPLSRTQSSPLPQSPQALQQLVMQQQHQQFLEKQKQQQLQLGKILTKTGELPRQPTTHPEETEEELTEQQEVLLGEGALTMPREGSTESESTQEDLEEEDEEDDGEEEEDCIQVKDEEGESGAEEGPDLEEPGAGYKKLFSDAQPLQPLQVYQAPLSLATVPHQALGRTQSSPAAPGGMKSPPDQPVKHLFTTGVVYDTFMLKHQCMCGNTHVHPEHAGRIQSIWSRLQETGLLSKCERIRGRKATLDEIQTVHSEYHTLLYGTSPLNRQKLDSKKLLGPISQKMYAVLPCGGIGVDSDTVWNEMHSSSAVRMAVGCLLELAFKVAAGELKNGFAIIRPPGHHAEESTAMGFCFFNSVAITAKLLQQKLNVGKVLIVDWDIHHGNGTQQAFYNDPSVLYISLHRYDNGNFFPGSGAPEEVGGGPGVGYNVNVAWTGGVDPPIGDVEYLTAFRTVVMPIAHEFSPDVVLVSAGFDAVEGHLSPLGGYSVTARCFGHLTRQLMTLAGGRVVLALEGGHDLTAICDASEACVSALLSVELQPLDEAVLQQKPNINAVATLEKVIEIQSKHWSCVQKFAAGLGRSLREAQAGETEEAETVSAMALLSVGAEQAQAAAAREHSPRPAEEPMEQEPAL

[6] = target: Histone deacetylase 3/Nuclear receptor corepressor 2 (HDAC3/NCoR2) (Homo sapiens, UniProt O15379); assay: Inhibition of human recombinant C-terminal His-tagged HDAC3 (1 to 428 residues)/N-terminal GST-tagged NCOR2 (395 to 489 residus) expressed in baculovirus infected Sf9 insect cells using fluor de lys SIRT1 as substrate preincubated for 5 mins followed by substrate addition and measured after 30 mins by fluorescence assay
[7] = Half life in human liver microsomes at 1 uM preincubated for 3 mins followed by NADPH addition and measured up to 60 mins by LC-MS/MS analysis; format: ADME, Microsome; conditions: time <=63 min; outline: as §1

SMILES	IC50 [1] [nM]	IC50 (Histone deacetylase 2) [nM]	IC50 [2] [nM]	CLint [3] [µL/min/mg]	IC50 (Acetylcholinesterase) [nM]	EC50 [4] [nM]	inhibition [4]	Activity (Hippocampal neurone)	IC50 (Histone deacetylase 9) [nM]	IC50 (Histone deacetylase 1) [nM]	inhibition [5] [%]	IC50 (Histone deacetylase 5) [nM]	IC50 [6] [nM]	half-life at 1 µM [7] [min]
O=C(NO)c1ccc(Nc2c3ccccc3nc3ccccc23)cc1	550	1570	3000	40.7	720	7960	Dose-dependent effect	Dose-dependent effect	570	340	41	850	1220	33.9
O=C(NO)c1ccc(Nc2c3ccccc3nc3ccc(Br)cc23)cc1	160	480	1100	36.6	880	580	Dose-dependent effect	Dose-dependent effect	5510	90	70	7190	330	37.9
